A short description of data set [1]: folding enthalpy; higher = less favourable; fluorescence melt of hairpins on a sequencing array, two-state fit. The following applies: sodium 0.088 M. The essentials: (§1)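 On a sequenced MiSeq flow cell, library hairpins with annealed Cy3 and quencher oligos were imaged for Cy3 fluorescence in 2.5 °C steps up to 60 °C, in 50 mM Na-HEPES pH 8.0, 25 mM NaCl. Normalisation used pre-quench Cy3 and control constructs. Bootstrapped two-state fits gave melting temperature and folding enthalpy, combined by inverse variance across four replicates and with fitted temperatures raised by 9.35 °C to match UV melts.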

Data set [2] in a line: melting temperature; fluorescence melt of hairpins on a sequencing array, two-state fit, raised by 9.35 °C to match UV melts. The conditions noted are these: sodium 0.088 M. The essentials: as §1

On to GCAGCGCGAAAGCATTGC (((..((....))..))), for which the folding enthalpy in data set [1] was -14 kcal/mol. For the same sequence, in data set [2], the Tm came to 40.9 °C.
GCAGCGCGAAAGCCATGC (((..((....))..))): the folding enthalpy in data set [1] was -14.9 kcal/mol. For the same sequence, in data set [2], the Tm is 45.1 °C.
For the sequence GCAGCGCGAAAGCCCAGC ((.(.((....)).).)), in data set [1], the folding enthalpy was -10.9 kcal/mol. The Tm in data set [2] turned out to be 28.1 °C.
On to GCAGCGCGAAAGCCCTGC ((((.((....)).)))), for which, in data set [1], the folding enthalpy was -25.9 kcal/mol. Moreover, the Tm in data set [2] turned out to be 60.1 °C.
GCAGCGCGAAAGCGCCGC ((.((((....)))).)): the folding enthalpy in data set [1] was -15.5 kcal/mol. The Tm in data set [2] is 67.4 °C.
For GCAGCGCGAAAGCGGCGC ((..(((....)))..)), in data set [1], the folding enthalpy was -21.6 kcal/mol. Further, the Tm in data set [2] came to 67.5 °C.
On the same counts, the results for GCAGCGCGAAAGCGGGGC ((..(((....)))..)) are -28 kcal/mol and 67.2 °C.
As for GCAGCGCGAAAGCGTGGC ((..(((....)))..)), the folding enthalpy in data set [1] is -23.1 kcal/mol. In addition, in data set [2], the Tm came to 64.2 °C.
The corresponding values for GCAGCTCCGAAAGGATGC (((..(((....)))))) are -16.2 kcal/mol and 41.5 °C.
On to GCAGCTGCGAAAGCATGC (((..(((....)))))), for which the folding enthalpy in data set [1] was -11.6 kcal/mol. Besides, the Tm in data set [2] stood at 45.1 °C.
Consider GCAGCTGGAAACAGCTAC (.(((((....))))).), for which the folding enthalpy in data set [1] was -14 kcal/mol. Also, the Tm in data set [2] is 42.1 °C.
Consider GCAGCTTCGAAAGAATGC (((..(((....)))))), for which the folding enthalpy in data set [1] is -12.8 kcal/mol. Besides, the Tm in data set [2] came to 29.1 °C.
On to GCAGGACGAAAGTCTGC (((.(((....)))))), for which, in data set [1], the folding enthalpy was -31.7 kcal/mol. For the same sequence, the Tm in data set [2] was 58.4 °C.
GCAGGAGAAATCCTGC ((((((....)))))): in data set [1], the folding enthalpy was -36.1 kcal/mol. The Tm in data set [2] amounted to 61.1 °C.
GCAGGCGAAAGCCCCTGC ((((((....)))..))): in data set [1], the folding enthalpy is -15.9 kcal/mol. Also, the Tm in data set [2] is 40.6 °C.
On the same counts, the results for GCAGGCGAAAGCCGTTGC ((((((....)))..))) are -12.6 kcal/mol and 53.7 °C.
For the sequence GCAGGCGAAAGCCTCTGC ((((((....)))..))), the folding enthalpy in data set [1] was -12 kcal/mol. Moreover, the Tm in data set [2] was found to be 46.7 °C.
As for GCAGGCGAAAGCCTGTGC ((((((....)))..))), the folding enthalpy in data set [1] is -14.2 kcal/mol. Further, the Tm in data set [2] worked out at 68.2 °C.
With GCAGGGAAACCTGC (((((....))))), the folding enthalpy in data set [1] is -28.1 kcal/mol. Besides, in data set [2], the Tm worked out at 62.7 °C.
Take GCAGGGCCGAAAGGCTGC (((..(((....)))))): in data set [1], the folding enthalpy was -14.3 kcal/mol. Also, in data set [2], the Tm was 55.3 °C.
With GCAGGGCGAAAGCACGGC ((.(.((....)).).)), the folding enthalpy in data set [1] is -33.9 kcal/mol. In data set [2], the Tm was determined as 65 °C.
Regarding GCAGGGCGAAAGCCAAGC ((..(((....)))..)), in data set [1], the folding enthalpy is -17.2 kcal/mol. Besides, the Tm in data set [2] worked out at 53.4 °C.
With GCAGGGCGAAAGCCTGC (((.(((....)))))), in data set [1], the folding enthalpy was -20.3 kcal/mol. The Tm in data set [2] was 68 °C.
Consider GCAGGGCGAAAGCGCAGC ((.(.((....)).).)), for which the folding enthalpy in data set [1] is -11.9 kcal/mol. Further, the Tm in data set [2] turned out to be 54.8 °C.
On the same counts, the results for GCAGGGGCGAAAGCCTGC (((..(((....)))))) are -17.6 kcal/mol and 53.7 °C.
With GCAGGTCCGAAAGGATGC (((..(((....)))))), the folding enthalpy in data set [1] was -16.6 kcal/mol. In addition, the Tm in data set [2] is 37.7 °C.
Turning to GCAGGTCGAAAGACTTGC (((.(((....))).))), the folding enthalpy in data set [1] was -41.2 kcal/mol. Also, in data set [2], the Tm was 56.7 °C.
As to GCAGGTGGAAACATCTGC ((((.((....)).)))), the folding enthalpy in data set [1] is -37.8 kcal/mol. In addition, in data set [2], the Tm turned out to be 52.9 °C.
On to GCAGGTGGAAACGCTTGC (((.(.(....).).))), for which the folding enthalpy in data set [1] was -23 kcal/mol. The Tm in data set [2] was determined as 46.6 °C.
For GCAGTACGAAAGTATTGC (((.(((....))).))), in data set [1], the folding enthalpy was -45.2 kcal/mol. In addition, in data set [2], the Tm stood at 52.8 °C.
In the case of GCAGTAGGAAACTACTGC (((((((....))))))), in data set [1], the folding enthalpy is -54 kcal/mol. Also, in data set [2], the Tm was determined as 64.6 °C.
Consider GCAGTCCGAAAGGAATGC (((.(((....))).))), for which the folding enthalpy in data set [1] is -38.1 kcal/mol. For the same sequence, the Tm in data set [2] was found to be 62.1 °C.
Consider GCAGTCCGAAAGGAGTGC (((.(((....))).))), for which the folding enthalpy in data set [1] is -47.7 kcal/mol. For the same sequence, the Tm in data set [2] is 65.8 °C.
As for GCAGTCCGAAAGGATTGC (((.(((....))).))), in data set [1], the folding enthalpy was -46.3 kcal/mol. In data set [2], the Tm is 60.2 °C.
On the same counts, the results for GCAGTCGAAAGACACTGC ((((((....)))..))) are -18 kcal/mol and 43.5 °C.
On the same counts, the results for GCAGTCGAAAGACCTTGC ((((((....)))..))) are -13.3 kcal/mol and 33.8 °C.
Turning to GCAGTCGAAAGACTTTGC ((((((....)))..))), in data set [1], the folding enthalpy is -17.7 kcal/mol. Moreover, in data set [2], the Tm was 35.7 °C.

These data come from the array DNA melting data of Ke et al. (doi:10.1101/2024.01.08.574731).
